Insulin prom act: TRM-6 insulin promoter activation. TRM-6 cells, insulin promoter eGFP reporter, imaging; plate-scaled: unstimulated 0, stimulated control 100. activation, % at 2 µM. 130,000 compounds, 0.81% hits. AID 1296;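 active means activation at 2 µM above a set limit, confirmed on inspection of the cell images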;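 further: share of cells whose green reporter signal exceeds an intensity cutoff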
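material = TRM-6 human fetal islet cells, insulin promoter–eGFP reporter | input = 1,000 TRM-6 cells seeded per well | benchmarks = stimulated versus unstimulated wells as plate controls | measured by = automated fluorescence imaging of paraformaldehyde-fixed, Hoechst-counterstained cells, green channel | schedule = compound exposure 48 h, 37 °C | reagent = tamoxifen at 0.75 µM added at seeding for reporter induction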
Numbers without * were called inactive. Many of the other results were omitted from the sample, so hits are more common in it than they were.

SMILES | Insulin prom act
COc1ccc(OCC(O)Cn2c(Nc3cccc(C)c3)nc3c2c(=O)n(C)c(=O)n3C)cc1 (centres undefined) | 0
O=C(CCn1c(=O)c2sccc2n(CC(=O)OCc2ccccc2)c1=O)NCc1ccccc1 | 0
CCOC(=O)N1CCN(C(=O)c2ccc(N(Cc3ccccc3)S(C)(=O)=O)cc2)CC1 | 7
C=CCNC(=O)C(=O)NCCOc1ccccc1Cl | 3
CS(=O)(=O)N(CC(=O)NCc1ccccn1)c1ccc2c(c1)OCCO2 | 37
CCCCN(CCCC)NC(=O)c1ccccc1 | -7
COc1cccc(OC)c1C(=O)NNC(=O)c1cccc(COc2ccc3c(c2)CCC3)c1 | -4
CCOC(=O)c1c(NC(=O)CN2CCOCC2)sc(C(=O)NC)c1C | -7
CCOCCCNC(=O)CN1C(=O)/C(=C/c2ccccc2)Sc2ccccc21 | 313*
COc1ccc(-c2nc(C)sc2C)cc1 | 419*
COC(=O)NCC12CC3CC(C1)CC(CNC(=O)OC)(C3)C2 | 9
Cc1nnc(NC(=O)CSc2ncn(-c3ccccc3)n2)s1 | 0
CC(C)c1ccc(/C=N/NC(=O)c2cccc(Cl)c2)cc1 | 517*
CCC/S(CC1CC1(Cl)Cl)=N\S(=O)(=O)c1ccc(C)cc1 (centres undefined) | -3
CCCOc1ccc(C(=O)NC(=S)Nc2nc(C)c(C(=O)N(C)C)s2)cc1 | -3
Cc1[nH]n2c(=O)c3c(nc2c1-c1ccccc1)CCC3 | -83
COC(CNc1ncnc2c1cnn2C)OC | 0
CCOC(=O)c1oc2cccc(OC(C)=O)c2c1C | 286
CC1CCCN(CCCOc2ccc([N+](=O)[O-])cc2)C1 (centres undefined) | 8
O=C1c2ccccc2C(=O)c2c1cccc2N1CCCC1 | 0
COC(=O)c1ccccc1NC(=O)C1CCN(C(=O)c2cc(OC)c(OC)c(OC)c2)CC1 | 0
COc1cccc(C(C(=O)NC2CCCCC2)N(C(=O)c2ccccn2)c2cccnc2)c1 (centres undefined) | 627*
Cc1ccc(O)c(NC(=S)NC(=O)c2ccc(-c3ccc(Cl)cc3)o2)c1 | -2
COc1ccc(/C=C2\SC(=NCc3ccccc3)N(Cc3ccccc3)C2=O)cc1OC | 9
O=c1oc2ccc(Br)cc2cc1S(=O)(=O)c1ccc(F)cc1 | 8
SMILES | Insulin prom act
CCn1c(SCC(=O)NC2CCCc3ccccc32)nnc1-c1ccncc1 (centres undefined) | -7
Cc1ccc(-n2c(Cn3nc(C(F)(F)F)cc3C)n[nH]c2=S)cc1 | -7
CCCCc1ccc(NC(=S)NCc2cccnc2)cc1 | 3
O=C1c2ccccc2C(=O)N1OCCOCCOCCBr | 3
COC(=O)c1cc(C(=O)Nc2nnc(CC(C)(C)C)s2)cc([N+](=O)[O-])c1 | 0
CC(C(=O)NC(=O)NC1CCCCC1)N1CCN(C(c2ccccc2)c2ccccc2)CC1 (centres undefined) | -3
Cc1ccc(S(=O)(=O)c2ccccc2)cc1S | 8
CC(C)[C@H](NC(=O)c1ccccc1)C(=O)OCC(=O)N1CCc2ccccc2C1 | -9
O=S(=O)(NCc1ccc2c(c1)OCO2)c1cccc2cccnc12 | 0
CCCN(CCC)S(=O)(=O)c1ccc(NC(=O)c2cc(C(=O)OC)cc([N+](=O)[O-])c2)cc1 | 0
CC1(C)O[C@H]2OC([C@H](O)CON3C(=O)c4ccccc4C3=O)[C@H](O)[C@H]2O1 (some centres undefined) | 264*
CCCNC(=O)Cn1c(=O)/c(=C\c2ccc(-c3ccc([N+](=O)[O-])cc3)o2)s/c1=C\C(=O)C(C)(C)C | 270*
CCOC(=O)N1CCC(NC(=O)CCc2c(C)nc3c(c(C)nn3C(C)(C)C)c2C)CC1 | 4
Cc1ccc(N2CCN(C(=O)c3ccccc3NC(=O)c3ccccc3C(=O)O)CC2)cc1 | 0
CC12CN3CC(C)(CN(C1)C3c1ccc3c(c1)OCO3)C2=O (centres undefined) | 438*
Cc1cccc(N(NC(=O)C(C)(C)O)C(=O)c2ccccc2)c1 | 0
Cc1ccc(-c2cnc3c(Cl)c(C)nn3c2)cc1 | 7
COc1ccc2nc(NC(=O)c3cccnc3SC)sc2c1 | 0
COc1ccc(N2C(=O)CC(Nc3cccc(C(C)=O)c3)C2=O)cc1OC (centres undefined) | 1
COc1cc(/C=N/Nc2ccc(Cl)cc2)ccc1OC(=O)c1cccs1 | 7
CCNC(=O)CC1C(=O)N(c2ccc(F)cc2)C(=O)N1CCc1ccc(OC)cc1 (centres undefined) | 154*
CCCc1cc(=O)oc2cc(Oc3ncccn3)ccc12 | 154*
Cc1cc2nc(CN(C)Cc3c(C(=O)N(C)C)nc4ccc(Cl)cn34)[nH]c2cc1C | 7
O=C(Cc1ccc(Br)cc1)N1CCN(c2ccccc2)CC1 | 467*
OCCSc1c(F)c(SCCO)c(SCCO)c(F)c1SCCO | 9
O=C(C1CCCO1)N1CCN(S(=O)(=O)c2cccc3nsnc23)CC1 (centres undefined) | -4
CNC(=O)C1=C(C)NC(=S)NC1c1cc2c(cc1OC)CCCC2 (centres undefined) | -9
COc1ccc(CN(C)C(C)C(=O)Nc2ccc(S(=O)(=O)N3CCCC3)cc2)c(OC)c1OC (centres undefined) | -7
CC1CCN(C(=O)C2CCN(S(=O)(=O)c3cnc[nH]3)CC2)CC1 | 506*

Assay outcomes as filed in PubChem.
